Values after ≈ are worked out from the molar mass of the structure shown. “Also recorded” adds a separate entry of the source. Like-named read-outs stand apart in the source and are kept apart here. Non-standard residues stand in square brackets, D forms with d. Residues, ends and D or L forms follow the SMILES beside them. Dip = N[C@H](C(=O)O)C(c1ccccc1)c1ccccc1
What was measured:
[1] = system: A. fumigatus (Af-293) biofilm; experiment: Antibiofilm activity, XTT assay; assay type: cell-based, Aspergillus fumigatus
Outline: (§1)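 Fungal biofilms came from suspensions at 2×10^7 CFU/mL in RPMI medium grown 24 h at 35 °C, then washed twice with PBS. […] After washing, XTT with phenazine methosulfate was added for 1 h in the dark at 37 °C, and absorbance was read at 492 nm. Percentage decrease versus untreated wells; triplicate, replicated twice.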

C. albicans (ATCC 60193) [2] = experiment: microbe, parasite or virus in culture; assay type: cell-based; conditions: ATCC 60193
MRSA (ATCC BAA-1556) [3] = assay type: cell-based, Methicillin-resistant staphylococcus aureus
A. fumigatus (Af-293) [4] = experiment: microbe, parasite or virus in culture; assay type: cell-based, Aspergillus fumigatus; conditions: for MIC: Aspergillus fumigatus
[5] = system: E. coli (ATCC 25922) and E. coli (ATCC BAA-2452); experiment: Resistance development study, repeated exposure; assay type: cell-based; conditions: E. coli strains; 18 exposures
[6] = system: human skin fibroblast cell (HeKa); conditions: 24 h, 100 μg/mL
[7] = system: Clostridium difficile (ATCC 700057)
[8] = system: Escherichia coli (ATCC BAA-2452), NDM-1
in vitro [9] = conditions: human, cell viability
Gram-negative bacteria = conditions: drug-resistant Gram-negative bacteria, range over strains
in vitro [10] = conditions: human
E. coli (ATCC BAA-2452) [11] = assay type: cell-based, Escherichia coli
in vitro [12] = conditions: human; remark: listed apart in the source
[13] = system: MRSA (ATCC BAA-1556) biofilm; experiment: Antibiofilm activity, XTT assay; assay type: cell-based, Methicillin-resistant staphylococcus aureus
Outline: (§2)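 Bacterial suspensions at 5×10^5 CFU/mL in MH broth were grown 24 h at 37 °C to form biofilms, then washed twice with PBS. […] Biofilms were rewashed, then given XTT plus phenazine methosulfate for 1 h in the dark at 37 °C, and A492 was read. Percentage decrease versus untreated wells; triplicate, run twice.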

[14] = system: human red blood cells (hRBC); experiment: Hemolytic activity; assay type: cell-based; conditions: concentration at which 50% hemolysis was observed
A. fumigatus (Af-293) [15] = experiment: Kill kinetics assay; assay type: cell-based, Aspergillus fumigatus; conditions: for eradication of fungal cells: after 12 h
[16] = system: E. coli (ATCC BAA-2452) biofilm; experiment: Antibiofilm activity, XTT assay; assay type: cell-based, Escherichia coli
Outline: as §2

[17] = system: Clostridium difficile (NAP1/027); conditions: Reduced susceptibility to multiple antibiotics
C. albicans (ATCC 60193) [18] = experiment: Kill kinetics assay; assay type: cell-based; conditions: after 12 h
[19] = system: C. albicans (ATCC 60193) biofilm; experiment: Antibiofilm activity, XTT assay; assay type: cell-based
Outline: as §1

in vitro [20] = conditions: human, cell viability; remark: listed apart in the source
in vitro [21] = conditions: human, cell viability; remark: listed apart in the source
[22] = system: Acinetobacter baumannii (ATCC BAA1605), ciprofloxacin resistant; conditions: Ciprofloxacin resistant strain
[23] = Calcein dye leakage assay; conditions: mammalian mimic liposomes; after 100 min; concentration not given
Outline: (§3)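 Calcein-loaded LUVs were used: negatively charged ones mimic bacterial membranes and zwitterionic ones mimic mammalian membranes. They were diluted in PBS to a final lipid concentration of 40 μM and mixed 1:1 with test compound at 5, 10, 20, 30 or 50 μg/mL. Fluorescence (ex 490/em 520 nm) was read every 10 min for 100 min. Leakage was expressed relative to background and Triton X-100 lysis (100%); triplicate.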

[24] = system: Pseudomonas aeruginosa (ATCC BAA-1744), imipenem resistant; conditions: Imipenem resistant strain
[25] = system: Enterococcus faecalis (ATCC 51575), vancomycin resistant
[26] = Calcein dye leakage assay; conditions: bacterial mimic liposomes; for calcein dye leakage: 5 μg/mL
Outline: as §3

MRSA (ATCC BAA-1556) [27] = experiment: Kill kinetics assay; assay type: cell-based, Methicillin-resistant staphylococcus aureus
fungi = conditions: range over strains
E. coli (ATCC BAA-2452) [28] = experiment: Kill kinetics assay; assay type: cell-based, Escherichia coli
[29] = system: Staphylococcus pneumoniae (ATCC 700677), multi-drug resistant; conditions: Multi-drug resistant (Penicillin, Tetracycline, and Erythromycin)
[30] = system: Enterococcus faecalis (ATCC 29212)
A. fumigatus (Af-293) [31] = experiment: microbe, parasite or virus in culture; assay type: cell-based; conditions: Aspergillus fumigatus, read-out: MIC A. fumigatus (Af-293)

## N=C(N)NCCC[C@@H]1NC(=O)[C@H](CCCNC(=N)N)NC(=O)[C@H](CCCNC(=N)N)NC(=O)[C@H](C(c2ccccc2)c2ccccc2)NC(=O)[C@H](Cc2c[nH]c3ccccc23)NC(=O)[C@H](C(c2ccccc2)c2ccccc2)NC(=O)[C@H](CCCNC(=N)N)NC1=O [3b, c[Arg-Arg-Arg-Arg-Dip-Trp-Dip]] (cyclo(RRRR[Dip]W[Dip]))
[1]; at 2× the MIC
  reduction in biofilm mass: 49–56%
[1]; at MIC
  reduction in biofilm mass: 31–36%
C. albicans (ATCC 60193) [2]
  MIC CaCl2: 6.2 µg/mL (≈ 4.93 µM)
  MIC Control: 3.1 µg/mL (≈ 2.47 µM)
  MIC KCl: 3.1 µg/mL (≈ 2.47 µM)
  MIC MgCl2: 3.1 µg/mL (≈ 2.47 µM)
  MIC NH4Cl: 6.2 µg/mL (≈ 4.93 µM)
  MIC NaCl: 3.1 µg/mL (≈ 2.47 µM)
MRSA (ATCC BAA-1556) [3]
  MIC CaCl2: 1.5 µg/mL (≈ 1.19 µM)
  MIC Control: 1.5 µg/mL (≈ 1.19 µM)
  MIC KCl: 3.1 µg/mL (≈ 2.47 µM)
  MIC MgCl2: 3.1 µg/mL (≈ 2.47 µM)
  MIC NH4Cl: 1.5 µg/mL (≈ 1.19 µM)
  MIC NaCl: 3.1 µg/mL (≈ 2.47 µM)
A. fumigatus (Af-293) [4]; A. fumigatus (Af-293), MgCl2 1 mM
  MIC MgCl2: 12.5 µg/mL (≈ 9.94 µM)
A. fumigatus (Af-293) [4]; A. fumigatus (Af-293), NaCl 150 mM
  MIC NaCl: 12.5 µg/mL (≈ 9.94 µM)
A. fumigatus (Af-293) [4]; A. fumigatus (Af-293), fetal bovine serum 25%
  MIC FBS (25%): 12.5 µg/mL (≈ 9.94 µM)
A. fumigatus (Af-293) [4]; Af-293
  MIC CaCl2: 6.2 µg/mL (≈ 4.93 µM)
  MIC Control: 6.2 µg/mL (≈ 4.93 µM)
  MIC KCl: 6.2 µg/mL (≈ 4.93 µM)
  MIC NH4Cl: 6.2 µg/mL (≈ 4.93 µM)
[5]
  change in MIC after repeated exposure (resistance development): no signs of resistance development; also recorded: negligible changes in the MIC values
[6]
  cell viability: > 60%
[7]
  MIC Clostridium difficile (ATCC 700057): 12.5 µg/mL (≈ 9.94 µM)
[8]
  MIC Escherichia coli (ATCC BAA-2452): 12.5 µg/mL (≈ 9.94 µM)
In vitro [9]
  viability at 24 h, 100 μg/mL: > 70%
Gram-negative bacteria
  MIC: 12.5 to 25 µg/mL
In vitro [10]
  viability at 24 h, 50 μg/mL: 81 to 89%
  viability at 24 h, 100 μg/mL: > 70%
  viability at 24 h, 250 μg/mL: > 50%
E. coli (ATCC BAA-2452) [11]; ATCC BAA-2452
  MIC NaCl: 25 µg/mL (≈ 19.9 µM)
E. coli (ATCC BAA-2452) [11]; E. coli (ATCC BAA-2452), CaCl2 2 mM
  MIC CaCl2: 12.5 µg/mL (≈ 9.94 µM)
E. coli (ATCC BAA-2452) [11]; E. coli (ATCC BAA-2452), KCl […]
  MIC KCl: 12.5 µg/mL (≈ 9.94 µM)
E. coli (ATCC BAA-2452) [11]; E. coli (ATCC BAA-2452), MH media without salt ions or serum
  MIC Control: 12.5 µg/mL
E. coli (ATCC BAA-2452) [11]; E. coli (ATCC BAA-2452), MgCl2 1 mM
  MIC MgCl2: 12.5 µg/mL (≈ 9.94 µM)
E. coli (ATCC BAA-2452) [11]; E. coli (ATCC BAA-2452), NH4Cl 6 mM
  MIC NH4Cl: 12.5 µg/mL (≈ 9.94 µM)
In vitro [12]; human plasma
  remaining at 0.5 h, 75 μM: ~82.4%
  remaining at 12 h, 75 μM: ~52.3%
  remaining at 24 h, 75 μM: ~44.9%
In vitro [12]; plasma
  half-life at 75 μM: 13 h
[13]; at 2× the MIC
  reduction in biofilm mass: 60–65%
[13]; at MIC, vs untreated control
  reduction in biofilm mass: 40–45%
[14]
  HC50: 230 µg/mL
A. fumigatus (Af-293) [15]; at 4× the MIC
  eradication of fungal cells: near-complete eradication
A. fumigatus (Af-293) [15]; at MIC
  eradication of fungal cells: Complete eradication was not achieved
[16]; at 2× the MIC
  reduction in biofilm mass: 60–65%
[16]; at MIC
  reduction in biofilm mass: 40–45%
[17]
  MIC Clostridium difficile (NAP1/027): 6.2 µg/mL (≈ 4.93 µM)
C. albicans (ATCC 60193) [18]; at 4× the MIC
  eradication of fungal cells: near-complete eradication
C. albicans (ATCC 60193) [18]; at MIC
  eradication of fungal cells: Complete eradication was not achieved
[19]; at 2× the MIC
  decrease in biofilm mass: 60–62%
[19]; at MIC
  decrease in biofilm mass: 31–39%
In vitro [20]
  viability at 24 h, 100 μg/mL: > 70%
In vitro [21]
  viability at 24 h, 100 μg/mL: > 70%
[22]
  MIC Acinetobacter baumannii (ATCC BAA1605): 12.5 µg/mL (≈ 9.94 µM)
[23]
  calcein dye leakage: 14.11%
[24]
  MIC Pseudomonas aeruginosa (ATCC BAA-1744): 12.5 µg/mL (≈ 9.94 µM)
[25]
  MIC Enterococcus faecalis (ATCC 51575): 12.5 µg/mL (≈ 9.94 µM)
[26]; 40 min
  calcein dye leakage: approximately 20%
[26]; 60 min
  calcein dye leakage: ~60%
[26]; 50 μg/mL
  incubation time to 100% dye leakage: 60 min
MRSA (ATCC BAA-1556) [27]; at 4× the MIC
  time to virtually eliminate all bacterial cells: 1 to 2 h
MRSA (ATCC BAA-1556) [27]; at MIC
  time to virtually eliminate all bacterial cells: 3 to 4 h
fungi
  MIC: 3.1 to 12.5 µg/mL
E. coli (ATCC BAA-2452) [28]; at 4× the MIC
  time to completely halt growth of nearly all cells: 2 h
E. coli (ATCC BAA-2452) [28]; at MIC
  time to completely halt growth of nearly all cells: 4 h
[29]
  MIC Staphylococcus pneumoniae (ATCC 700677): 12.5 µg/mL (≈ 9.94 µM)
[30]
  MIC Enterococcus faecalis (ATCC 29212): 12.5 µg/mL (≈ 9.94 µM)

## C[C@@H]1[C@H](O)[C@@H](C)/C=C/C=C/C=C/C=C/C=C/C=C/C=C/[C@H](O[C@@H]2O[C@H](C)[C@@H](O)[C@H](N)[C@@H]2O)C[C@@H]2O[C@](O)(C[C@@H](O)C[C@@H](O)[C@H](O)CC[C@@H](O)C[C@@H](O)CC(=O)O[C@H]1C)C[C@H](O)[C@H]2C(=O)O [Amphotericin B, reference compound]
A. fumigatus (Af-293) [4]; read-out: MIC CaCl2
  MIC: 0.7 µg/mL (≈ 0.758 µM)
A. fumigatus (Af-293) [4]; read-out: MIC Control
  MIC: 0.7 µg/mL (≈ 0.758 µM)
A. fumigatus (Af-293) [4]; read-out: MIC FBS (25%)
  MIC: 0.7 µg/mL (≈ 0.758 µM)
A. fumigatus (Af-293) [4]; read-out: MIC KCl
  MIC: 0.7 µg/mL (≈ 0.758 µM)
A. fumigatus (Af-293) [4]; read-out: MIC MgCl2
  MIC: 1.5 µg/mL (≈ 1.62 µM)
A. fumigatus (Af-293) [4]; read-out: MIC NH4Cl
  MIC: 0.7 µg/mL (≈ 0.758 µM)
A. fumigatus (Af-293) [4]; read-out: MIC NaCl
  MIC: 0.7 µg/mL (≈ 0.758 µM)
A. fumigatus (Af-293) [15]; MIC and 4×MIC, compared to 3b and 4b
  fungicidal effect in kill kinetics: mild fungicidal effect
A. fumigatus (Af-293) [31]
  MIC: 0.7 µg/mL (≈ 0.758 µM)

From PMC12207910 (European journal of pharmaceutical sciences : official …, 2024)
